# Test results taken from ChEMBL document CHEMBL1811788, “Chaxamycins A-D, bioactive ansamycins from a hyper-arid desert Streptomyces sp” (2011).
# Tests used:
# Staphylococcus aureus [1] = experiment: Antibacterial activity against epidemic methicillin-resistant Staphylococcus aureus isolate 16 isolated from patient graft wound after 18 hrs by microtiter plate reader assay; type: functional; conditions: isolate 16, 18 h
# Procedure, shortened: (§1)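 S. aureus grown in Müller-Hinton broth to early stationary phase, diluted to OD650 = 0.0005. Broth microdilution in triplicate, with at least two independent cultures per strain. Test compound (32–0.016 μg/mL) and rifampicin control (0.03–0.001 μg/mL) dissolved in DMSO (up to 0.63%). Incubated 18 h at 37 °C, growth read at OD620. MIC taken as lowest concentration showing no growth versus MH broth control.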
# Staphylococcus aureus [2] = experiment: Antibacterial activity against Staphylococcus aureus RN4220 after 18 hrs by microtiter plate reader assay; type: functional; conditions: RN4220, 18 h; procedure, shortened: as §1
# Staphylococcus aureus [3] = experiment: Antibacterial activity against scottish methicillin-resistant Staphylococcus aureus isolate 106 isolated from patient nasal swab after 18 hrs by microtiter plate reader assay; type: functional; conditions: isolate 106, 18 h; procedure, shortened: as §1
# Staphylococcus aureus [4] = experiment: Antibacterial activity against scottish methicillin-resistant Staphylococcus aureus isolate 105 isolated from patient toe wound after 18 hrs by microtiter plate reader assay; type: functional; conditions: isolate 105, 18 h; procedure, shortened: as §1
# Staphylococcus aureus [5] = experiment: Antibacterial activity against epidemic methicillin-resistant Staphylococcus aureus isolate 15 isolated from patient urine infection after 18 hrs by microtiter plate reader assay; type: functional; conditions: isolate 15, Urine; procedure, shortened: as §1
# Staphylococcus aureus [6] = experiment: Antibacterial activity against scottish methicillin-resistant Staphylococcus aureus isolate 116 isolated from patient knee abscess after 18 hrs by microtiter plate reader assay; type: functional; conditions: isolate 116, Knee; procedure, shortened: as §1
# Staphylococcus aureus [7] = experiment: Antibacterial activity against scottish methicillin-resistant Staphylococcus aureus isolate 124 isolated from patient open wound after 18 hrs by microtiter plate reader assay; type: functional; conditions: isolate 124, 18 h; procedure, shortened: as §1
# Staphylococcus aureus [8] = experiment: Antibacterial activity against scottish methicillin-resistant Staphylococcus aureus isolate 161 (PF161d) isolated from patient buttock abscess after 18 hrs by microtiter plate reader assay; type: functional; conditions: isolate 161, 18 h; procedure, shortened: as §1
# Escherichia coli = experiment: Antibacterial activity against Escherichia coli ATCC 25922 by agar diffusion method with regression line analysis
# Staphylococcus aureus [9] = experiment: Antibacterial activity against Staphylococcus aureus ATCC 25923 after 18 hrs by microtiter plate reader assay; type: functional; conditions: ATCC 25923, 18 h
# Staphylococcus aureus [10] = experiment: Antibacterial activity against scottish methicillin-resistant Staphylococcus aureus […] isolated from patient arm cellulitis after 18 hrs by microtiter plate reader assay; type: functional; conditions: isolate 153, 18 h; procedure, shortened: as §1
# Staphylococcus aureus [11] = experiment: Antibacterial activity against scottish methicillin-resistant Staphylococcus aureus isolate 161 (PF161) isolated from patient thigh abscess after 18 hrs by microtiter plate reader assay; type: functional; conditions: isolate 161, Thigh muscle; procedure, shortened: as §1
# Staphylococcus aureus [12] = experiment: Antibacterial activity against scottish methicillin-resistant Staphylococcus aureus isolate 126 isolated from patient nasal swab after 18 hrs by microtiter plate reader assay; type: functional; conditions: isolate 126, 18 h; procedure, shortened: as §1
SMILES,MIC (Staphylococcus aureus [1]) [µg/mL],MIC (Staphylococcus aureus [2]) [µg/mL],MIC (Staphylococcus aureus [3]) [µg/mL],MIC (Staphylococcus aureus [4]) [µg/mL],MIC (Staphylococcus aureus [5]) [µg/mL],MIC (Staphylococcus aureus [6]) [µg/mL],MIC (Staphylococcus aureus [7]) [µg/mL],MIC (Staphylococcus aureus [8]) [µg/mL],MIC (Escherichia coli) [µg/mL],MIC (Staphylococcus aureus [9]) [µg/mL],MIC (Staphylococcus aureus [10]) [µg/mL],MIC (Staphylococcus aureus [11]) [µg/mL],MIC (Staphylococcus aureus [12]) [µg/mL]
CO[C@H]1/C=C/O[C@@]2(C)Oc3c(C)c(O)c4c(O)c(c(/C=N/N5CCN(C)CC5)c(O)c4c3C2=O)NC(=O)/C(C)=C\C=C\[C@H](C)[C@H](O)[C@@H](C)[C@@H](O)[C@@H](C)[C@H](OC(C)=O)[C@@H]1C [RIFAMPIN],4,0.002,0.004,0.002,0.002,0.002,–,–,–,–,–,–,–
CC(=O)O[C@H]1[C@H](C)[C@H](O)[C@H](C)[C@@H](O)[C@@H](C)/C=C/C=C\C(=O)NC2=C(C)C(=O)c3c(c(O)c(C)c4c3[C@H](O)[C@](C)(O/C=C/[C@H](O)[C@H]1C)O4)C2=O [CHAXAMYCIN D],> 32,0.06,0.25,0.13,0.06,0.13,0.13,0.25,1.21,0.05,0.25,0.13,0.13
